According to ChEMBL document CHEMBL1132931, “Screening of new antioxidant molecules using flow cytometry” (2000):
Calls of active or inactive are those of the source. The rule behind the calls is not given here.

Tests used:
[1] = Glutathione peroxidase-like activity at 10x(E -2) M concentration as NADP+/L/min; type: functional
Mus musculus [2] = species: Mus musculus; assay: Glutathione peroxidase-like activity at 10x(E -4) M concentration measured as NADP+/L/min; type: functional
[3] = test system: Murine-murine hybridoma (mark 3); assay: (§1) Antioxidative property against stable murine-murine hybridoma (Mark 3) cell line; type: functional
[4] = Glutathione peroxidase-like activity at 10x(E -3) M concentration as NADP+/L/min; type: functional
[5] = Glutathione peroxidase-like activity in relative to Ebselen glutathione peroxidase-like activity; type: functional; set-up: concentration or dose not given beside the values
In short: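 Glutathione peroxidase-like activity by the Paglia and Valentine method. Compound solution (100 µL) was added to phosphate buffer, pH 7, with H2O2 and GSH (1.5 × 10-1 M stock in 0.01 M HCl). NADP+ formation was read at 340 nm and expressed as µmol NADP+/L/min. Blanks checked direct NADPH oxidation by compounds. Ebselen was run as the reference.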

[6] = Glutathione peroxidase-like activity in relation to Ebselen glutathione peroxidase-like activity; type: functional; set-up: concentration or dose not given beside the values
Mus musculus [7] = species: Mus musculus; assay: Antioxidative property against stable murine-murine hybridoma (Mark 3) cell line; no effect; type: functional, organism-based
[8] = Glutathione peroxidase-like activity at 10x(E -2) M concentration; type: functional
Mus musculus [9] = species: Mus musculus; assay: as §1; type: functional
[10] = Glutathione peroxidase-like activity at 10x(E -4) M concentration as NADP+/L/min; traces; type: functional
Mus musculus [11] = species: Mus musculus; assay: Antioxidative property against stable murine-murine hybridoma (Mark 3) cell line; fluorescence at 488 nm; type: functional, organism-based

Molecule	Activity [1]	Activity (Mus musculus [2])	Effective molarity [3]	Activity [4]	Activity [5]	Activity [6]	NE (Mus musculus [7])	Activity [8]	Effective molarity (Mus musculus [9])	Activity [10]	Effective molarity (Mus musculus [11])
CS(=O)(=O)n1c2c(c3ccccc31)CCc1[se]nnc1-2	246 µM	18 µM/min	0.0001 M l-1	31 µM	23%	–	–	–	–	–	–
c1ccc2c3c([nH]c2c1)-c1ccsc1SC3	75 µM	44 µM/min	1e-05 M l-1	71 µM	7%	–	–	–	–	–	–
CCOC(=O)c1sc(SC)c2c1ccc1c3cc(OC)ccc3[nH]c12	151 µM	26 µM/min	–	9 µM	–	14%	–	–	–	–	–
CCOC(=O)c1cc2ccc3c(c4ccccc4n3C)c2o1	53 µM	33 µM/min	0.0001 M l-1	15 µM	–	5%	–	–	–	–	–
CS(=O)(=O)n1c2ccccc2c2c3nn[se]c3ccc21	46 µM	29 µM/min	0.0001 M l-1	33 µM	4%	–	–	–	–	–	–
c1ccc2c(c1)[nH]c1c2ccc2[se]nnc21	51 µM	20 µM/min	–	31 µM	5%	–	inactive	–	–	–	–
c1ccc2c(c1)[nH]c1c2ccc2ccsc21	25 µM	27 µM/min	1e-05 M l-1	20 µM	2%	–	–	–	–	–	–
COc1ccc2[nH]c3c(ccc4ccsc43)c2c1	60 µM	4 µM/min	–	22 µM	–	6%	–	–	–	–	–
CCOC(=O)c1cc2ccc3c(c4ccccc4n3C)c2s1	–	–	0.0001 M l-1	–	–	11%	–	–	–	–	–
O=c1c2ccccc2[se]n1-c1ccccc1 [EBSELEN]	1050 µM	–	1e-05 M l-1	111 µM	100%	–	–	–	–	–	–
COc1ccc2[nH]c3ccc4nc(C)sc4c3c2c1	–	33 µM/min	–	35 µM	–	6%	–	64 µM	–	–	–
COc1cccc2c1C(=O)c1[nH]c3ccccc3c1-2	369 µM	20 µM/min	–	29 µM	–	35%	–	–	1e-06 M l-1	–	–
COC(=O)c1cc2ccc3c(c4ccccc4n3C)c2[se]1	104 µM	29 µM/min	1e-05 M l-1	31 µM	10%	–	–	–	–	–	–
CCOC(=O)c1sc(SC)c2c1ccc1c3ccccc3[nH]c12	133 µM	–	–	38 µM	–	13%	–	–	–	traces	fluorescence at 488 nm
c1ccc2c(c1)[nH]c1c3ccsc3ccc21	60 µM	26 µM/min	1e-05 M l-1	25 µM	6%	–	–	–	–	–	–
COc1ccc2[nH]c3c4ccsc4ccc3c2c1	47 µM	13 µM/min	1e-06 M l-1	20 µM	–	4%	–	–	–	–	–
Cn1cnc2c3[nH]c4ccccc4c3ccc21	42 µM	29 µM/min	1e-05 M l-1	20 µM	–	4%	–	–	–	–	–
CS(=O)(=O)n1c2c(c3ccccc31)-c1nn[se]c1CC2	140 µM	31 µM/min	0 M l-1	33 µM	13%	–	–	–	–	–	–
Cc1nc2ccc3[nH]c4ccccc4c3c2s1	93 µM	20 µM/min	–	29 µM	–	9%	–	–	–	–	–
CCOC(=O)c1c2[nH]c3ccccc3c2cc2nc(C)sc12	506 µM	33 µM/min	1e-05 M l-1	46 µM	–	48%	–	–	–	–	–
CCOC(=O)c1c2[nH]c3ccc(OC)cc3c2cc2nc(C)sc12	215 µM	40 µM/min	1e-05 M l-1	58 µM	–	21%	–	–	–	–	–
VITAMIN E	20 µM	15 µM	1e-10 M l-1	33 µM	–	2%	–	–	–	–	–
COc1ccc2[nH]c3c(c2c1)-c1cccc(OC)c1C3=O	58 µM	11 µM/min	1e-05 M l-1	26 µM	–	6%	–	–	–	–	–
